# Experimental data of several laboratories.
# Compare with care: the assays were run in different laboratories.
SMILES,target or system,test,test system,setting,endpoint,result
O=C(NO)c1ccc(CC(=O)N(CCO)c2ccccc2)cc1,OCI-Ly1,"cell growth or viability, ATP luminescence",,"1 µM, 5 days",viability,74.7%
CCCCCCCCCCCCCCCCCCOc1ccc(CC(=O)OCC[N+](CC)(CC)CC)cc1,HOP-62,"cell growth or viability, SRB",,10 µM,inhibition,2.95%
CC(=O)OC[C@H]1O[C@@H](n2cnc(N)nc2=O)[C@H](OC(C)=O)[C@@H]1OC(C)=O,OCI-Ly1,"cell growth or viability, ATP luminescence",,"0.1 µM, 5 days",viability,177%
Cc1cc(Nc2nnc(-c3n[nH]c4ccc(C)cc34)s2)cc([N+](=O)[O-])c1,Staphylococcus epidermidis,microbial growth,ATCC12228,,MIC,208 µg/mL
CC[C@H]1OC(=O)[C@H](C)[C@@H](O[C@H]2C[C@@](C)(OC)[C@@H](O)[C@H](C)O2)[C@H](C)[C@@H](O[C@@H]2O[C@H](C)C[C@H](N(C)C)[C@H]2O)[C@](C)(O)C[C@@H](C)/C(=N\OCOCCOC)[C@H](C)[C@@H](O)[C@]1(C)O,Staphylococcus epidermidis,microbial growth,,clinical isolate,MIC50,32 µg/mL
Cc1ccc2[nH]nc(-c3nnc(Nc4cc(Cl)cc(Br)c4)s3)c2c1,Staphylococcus epidermidis,microbial growth,ATCC12228,,MIC,210 µg/mL
CN(C)CCNC(=O)c1ccc(-c2nc3ccc4[nH]ncc4c3c3c2CCC3)cc1,K562,"cell growth or viability, resazurin",,72 h,GI50,2.5 µM
Cc1ccc2[nH]nc(-c3nnc(Nc4ccc(C(F)(F)F)cc4)s3)c2c1,Staphylococcus epidermidis,microbial growth,ATCC12228,,MIC,123 µg/mL
Cc1n[nH]c2ccc3nc(-c4ccc(C(=O)NCCN(C)C)nc4)c4c(c3c12)CCCCC4,K562,"cell growth or viability, resazurin",,72 h,GI50,8.5 µM
O=C(Nc1ccc(Cl)cc1)C1CCCN(C(=O)c2cc(C(F)(F)F)cc(C(F)(F)F)c2)C1 (racemic),OCI-Ly1,"cell growth or viability, ATP luminescence",,"1 µM, 5 days",viability,161%
CCCCCCCCCCCCCCCCCCOc1ccccc1CC(=O)OCC[N+]1(C)CCOCC1,HOP-62,"cell growth or viability, SRB",,10 µM,inhibition,44.4%
COCCCNC(=O)c1ccc(-c2nc3ccc4[nH]ncc4c3c3c2CCCC3)cc1,K562,"cell growth or viability, resazurin",,72 h,GI50,> 10 µM
CCCCCCCCCCCCCCCCCCOc1cccc(CC(=O)OCC[N+]2(C)CCOCC2)c1,HOP-92,"cell growth or viability, SRB",,10 µM,inhibition,13.9%
CN(C)CCN(C)C(=O)c1ccc(-c2nc3ccc4[nH]ncc4c3c3c2CCCCC3)cn1,K562,"cell growth or viability, resazurin",,72 h,GI50,9.2 µM
CCCCCCCCCCCCCCCCCCOc1ccccc1CC(=O)OCC[N+]1(C)CCCCC1,HOP-92,"cell growth or viability, SRB",,10 µM,inhibition,109%
CCc1nc(C(N)=O)c(Nc2ccc(N3CCC(N4CCN(C)CC4)CC3)c(OC)c2)nc1NC1CCOCC1,K562,"cell growth or viability, resazurin",,72 h,GI50,2.3 µM
CCCCCCCCCCCCCCCCCCOc1cccc(CC(=O)OCC[N+](C)(C)C)c1,HOP-92,"cell growth or viability, SRB",,10 µM,inhibition,12.2%
O=C(NCCN1CCCC1)c1ccc(-c2nc3ccc4[nH]ncc4c3c3c2CCCC3)cc1,K562,"cell growth or viability, resazurin",,72 h,GI50,2.7 µM
COc1c(N2C[C@@H]3CCCN[C@@H]3C2)c(F)cc2c(=O)c(C(=O)O)cn(C3CC3)c12,Staphylococcus epidermidis,"microbial growth, broth dilution",,clinical isolate,MIC50,0.5 µg/mL
COC(=O)CNC(=O)C(=O)OC,OCI-Ly1,"cell growth or viability, ATP luminescence",,"1 µM, 5 days",viability,146%
CN[C@H](CC(C)C)C(=O)N[C@H]1C(=O)N[C@@H](CC(N)=O)C(=O)N[C@H]2C(=O)N[C@H]3C(=O)N[C@H](C(=O)N[C@H](C(=O)O)c4cc(O)cc(O)c4-c4cc3ccc4O)[C@H](O)c3ccc(c(Cl)c3)Oc3cc2cc(c3O[C@@H]2O[C@H](CO)[C@@H](O)[C@H](O)[C@H]2O[C@H]2C[C@](C)(N)[C@H](O)[C@H](C)O2)Oc2ccc(cc2Cl)[C@H]1O,Staphylococcus epidermidis,microbial growth,MRSE,clinical isolate,MIC90,2 µg/mL
O=C(CCCCCCSc1ccc2ccccc2c1)NO,OCI-Ly1,"cell growth or viability, ATP luminescence",,"1 µM, 5 days",viability,154%
CN(C)CCNC(=O)c1ccc(-c2nc3ccc4[nH]ncc4c3c3c2CC(F)(F)CC3)cc1,K562,"cell growth or viability, resazurin",,72 h,GI50,3.1 µM
CCCCCCCCCCCCCCCCCCOc1cccc(CC(=O)OCC[N+]2(C)CCCC2)c1,HOP-92,"cell growth or viability, SRB",,10 µM,inhibition,30%
O=C(NCCc1ccccn1)c1ccc(-c2nc3ccc4[nH]ncc4c3c3c2CCCC3)cc1,K562,"cell growth or viability, resazurin",,72 h,GI50,8.4 µM
CC1(C)S[C@@H]2[C@H](NC(=O)[C@H](N)c3ccccc3)C(=O)N2[C@H]1C(=O)O,Staphylococcus epidermidis,microbial growth,,clinical isolate,MIC90,8 µg/mL
CC[C@H]1OC(=O)[C@H](C)[C@@H](O[C@H]2C[C@@](C)(OC)[C@@H](O)[C@H](C)O2)[C@H](C)[C@@H](O[C@@H]2O[C@H](C)C[C@H](N(C)C)[C@H]2O)[C@](C)(O)C[C@@H](C)CN(C)[C@H](C)[C@@H](O)[C@]1(C)O,Staphylococcus epidermidis,microbial growth,ATCC12228,,MIC,< 98 µg/mL
CC(=O)NC[C@H]1CN(c2ccc(N3CCOCC3)c(F)c2)C(=O)O1,Staphylococcus epidermidis,microbial growth,,clinical isolate,MIC90,2 µg/mL
CCCCCCCCCCCCCCCCCCOc1ccccc1CC(=O)OCC[N+]1(C)CCCC1,HOP-62,"cell growth or viability, SRB",,10 µM,inhibition,46.5%
